Measurements from ChEMBL document CHEMBL1128437, “Derivatives of 17-phenyl-18,19,20-trinorprostaglandin F2 alpha isopropyl ester: potential antiglaucoma agents” (J Med Chem, 1995).

Legend:
Oryctolagus cuniculus [1] = species on record: Oryctolagus cuniculus; experiment: The mean area between curves for conjunctival hyperemia between treated and control eyes. The effect was tested in rabbit at a dose of 0.5 (ug/eye)
Oryctolagus cuniculus [2] = species on record: Oryctolagus cuniculus; experiment: The maximal difference in conjunctival hyperemia between treated and control eyes. The effect was tested in rabbit at a dose of 0.5 (ug/eye)
Felis catus [3] = species on record: Felis catus; experiment: The mean ocular irritation in the treated eyes. An arbitrary scale of from 0 to 3 was used, 0 indicates absence of irritation and 3 complete closure of the lids. The effect was tested in cats at a dose of 1.0 (ug/eye); assay type: functional
Summary of the method: (§1)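 Ocular irritation was scored in the treated eye of trained female cats, 2–3 kg. Drug was given as one topical 20 µL drop in 0.9% NaCl with 0.5% polysorbate 80. The contralateral eye got vehicle only.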

Felis catus [4] = species on record: Felis catus; experiment: The mean area between curves for pupil diameter between treated and control eyes. The effect was tested in cats at a dose of 1.0 (ug/eye); assay type: functional
Summary of the method: (§2)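 Trained female cats, 2–3 kg, were dosed unilaterally with one 20 µL topical drop of drug in 0.9% NaCl/0.5% polysorbate 80, with vehicle in the contralateral eye. Horizontal pupil diameter was measured with a millimetre ruler under constant 10 lux illumination before dosing and at 1, 3, 6 and 23 h. Reported as maximal treated–control difference or as area between curves, per animal.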

Felis catus [5] = species on record: Felis catus; experiment: The maximal difference in Intraocular Pressure (IOP) between treated and control eyes. The effect was tested in cats at a dose of 1.0 (ug/eye); assay type: functional
Summary of the method: (§3)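 Domestic female cats, 2–3 kg, trained for IOP measurement. One eye received a topical drop (20 µL) of drug in 0.9% NaCl with 0.5% polysorbate 80; the other eye received vehicle. IOP was read by pneumatonometer under oxibuprocain local anaesthesia before dosing and at 1, 3, 6 and 23 h. The maximal treated-minus-control difference was taken. Area between curves is the treated-eye AUC minus control-eye AUC, per animal.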

Felis catus [6] = species on record: Felis catus; experiment: The mean area between curves for Intraocular Pressure (IOP) measured in treated and control eyes. The effect was tested in cats at a dose of 1.0 (ug/eye); assay type: functional
Summary of the method: as §3

Felis catus [7] = species on record: Felis catus; experiment: The maximal difference in […] pupil diameter between treated and control eyes. The effect was tested in cats at a dose of 1.0 (ug/eye); assay type: functional
Summary of the method: as §2

Felis catus [8] = species on record: Felis catus; experiment: The maximal difference in […] pupil diameter between treated and control eyes. The effect was tested in cats at a dose of 3.0 (ug/eye); assay type: functional
Summary of the method: as §2

Felis catus [9] = species on record: Felis catus; experiment: The mean area between curves for Intraocular Pressure (IOP) measured in treated and control eyes. The effect was tested in cats at a dose of 3.0 (ug/eye); assay type: functional
Summary of the method: as §3

Felis catus [10] = species on record: Felis catus; experiment: The mean ocular irritation in the treated eyes. An arbitrary scale of from 0 to 3 was used, 0 indicates absence of irritation and 3 complete closure of the lids. The effect was tested in cats at a dose of 3.0 (ug/eye); assay type: functional
Summary of the method: as §1

Felis catus [11] = species on record: Felis catus; experiment: The mean area between curves for pupil diameter between treated and control eyes. The effect was tested in cats at a dose of 3.0 (ug/eye); assay type: functional
Summary of the method: as §2

Felis catus [12] = species on record: Felis catus; experiment: The maximal difference in Intraocular Pressure (IOP) between treated and control eyes. The effect was tested in cats at a dose of 3.0 (ug/eye); assay type: functional
Summary of the method: as §3

SMILES	H ABC (Oryctolagus cuniculus [1])	Hmax (Oryctolagus cuniculus [2])	Irritation (Felis catus [3])	P ABC (Felis catus [4])	Imax (Felis catus [5])	I ABC (Felis catus [6])	Pmax (Felis catus [7])	Pmax (Felis catus [8])	I ABC (Felis catus [9])	Irritation (Felis catus [10])	P ABC (Felis catus [11])	Imax (Felis catus [12])
CC(C)OC(=O)CCC/C=C\C[C@@H]1[C@@H](/C=C/[C@@H](O)CCc2cccc(-c3ccsc3)c2)[C@H](O)C[C@@H]1O	<2.9	<1.3	0.1 arbitrary units	-1.7	-1.1 mmHg	-21	< -1 mm					
CC(C)OC(=O)CCC/C=C\C[C@@H]1[C@@H](/C=C/[C@@H](O)CCc2cccc(-c3cccs3)c2)[C@H](O)C[C@@H]1O	<2.6	<0.9	0.1 arbitrary units	-9.2	<-3 mmHg	<-40	< -1.5 mm	< -3.5 mm	-10.3	0.3 arbitrary units	<-28	-1.2 mmHg
CC(C)OC(=O)CCC/C=C\C[C@@H]1[C@@H](/C=C/[C@@H](O)CCc2cccc(-c3ccccc3)c2)[C@H](O)C[C@@H]1O	<1.9	<0.9	0.1 arbitrary units	2.3	<-4 mmHg	<-30	-0.3 mm					
CC(C)OC(=O)CCC/C=C\C[C@@H]1[C@@H](/C=C/[C@@H](O)CCc2cccc(-c3ccco3)c2)[C@H](O)C[C@@H]1O	0.3	<0.3						-0.3 mm	9.8	0.1 arbitrary units	-2.5	0.8 mmHg
CC(C)OC(=O)CCC/C=C\C[C@@H]1[C@@H](/C=C/[C@@H](O)CCc2ccc(-c3ccoc3)cc2)[C@H](O)C[C@@H]1O	0.3	0.2										
CC(C)OC(=O)CCC/C=C\C[C@@H]1[C@@H](/C=C/[C@@H](O)CCc2cccc(-c3ccoc3)c2)[C@H](O)C[C@@H]1O	1.3	<0.5						-1.3 mm	-24.4	0.5 arbitrary units	<-9.3	-3 mmHg
CC(C)OC(=O)CCC/C=C\C[C@@H]1[C@@H](/C=C/[C@H](O)CCc2ccc(-c3ccoc3)cc2)[C@H](O)C[C@@H]1O	-0.7	-0.3										
CC(C)OC(=O)CCC/C=C\C[C@@H]1[C@@H](/C=C/[C@H](O)CCc2cccc(-c3ccoc3)c2)[C@H](O)C[C@@H]1O	<1.6	<0.5						-1.3 mm	-16.3	0 arbitrary units	-13	-3 mmHg
CC(C)OC(=O)CCC/C=C\C[C@@H]1[C@@H](/C=C/[C@H](O)CCc2cccc(-c3ccco3)c2)[C@H](O)C[C@@H]1O	0.4	0.3						-0.3 mm	-8	0.4 arbitrary units	-5.7	-1.2 mmHg
CC(C)OC(=O)CCC/C=C\C[C@@H]1[C@@H](/C=C/[C@H](O)CCc2ccc(-c3ccco3)cc2)[C@H](O)C[C@@H]1O	<1	<0.5						< -1.5 mm	-25.8	0.2 arbitrary units	<-10.6	2.5 mmHg
CC(C)OC(=O)CCC/C=C\C[C@@H]1[C@@H](/C=C/[C@H](O)CCc2cccc(-c3ccccc3)c2)[C@H](O)C[C@@H]1O	<2.2	<0.7	0 arbitrary units	6.5	<-1.5 mmHg	-23.5	0.5 mm					
Cc1ccc(CC[C@@H](O)/C=C/[C@@H]2[C@@H](C/C=C\CCCC(=O)OC(C)C)[C@@H](O)C[C@H]2O)cc1	-0.2	0.2						-0.2 mm	-10.8	0 arbitrary units	-0.2	-1.8 mmHg
CC(=O)c1ccc(CC[C@@H](O)/C=C/[C@@H]2[C@@H](C/C=C\CCCC(=O)OC(C)C)[C@@H](O)C[C@H]2O)cc1	-0.3	-0.2	0 arbitrary units	0.2	-1.8 mmHg	-17.9	-0.2 mm					
CC(C)OC(=O)CCC/C=C\C[C@@H]1[C@@H](/C=C/[C@H](O)CCc2ccc(-c3cccs3)cc2)[C@H](O)C[C@@H]1O	0.3	0.3						0 mm	4.2	0.2 arbitrary units	0	-1.3 mmHg
CC(C)OC(=O)CCC/C=C\C[C@@H]1[C@@H](/C=C/[C@H](O)CCc2cccc(-c3cccs3)c2)[C@H](O)C[C@@H]1O	0.1	0.2	0.3 arbitrary units	<-12.4	<2.2 mmHg	12.8	< -1.3 mm					
CC(C)OC(=O)CCC/C=C\C[C@@H]1[C@@H](/C=C/[C@H](O)CCc2cccc(-c3ccsc3)c2)[C@H](O)C[C@@H]1O	-0.8	-0.3	0.1 arbitrary units	<-14	1.7 mmHg	16	< -1 mm					
Cc1cccc(CC[C@@H](O)/C=C/[C@@H]2[C@@H](C/C=C\CCCC(=O)OC(C)C)[C@@H](O)C[C@H]2O)c1	-0.1	0.2	0.1 arbitrary units	<-13.3	-0.3 mmHg	-1.8	< -1.5 mm					
CC(C)OC(=O)CCC/C=C\C[C@@H]1[C@@H](/C=C/[C@H](O)CCc2ccc(-c3ccsc3)cc2)[C@H](O)C[C@@H]1O	-0.1	-0.2	0 arbitrary units	-1.8	-0.3 mmHg	-3.1	< -0.7 mm					
CC(C)OC(=O)CCC/C=C\C[C@@H]1[C@@H](/C=C/[C@H](O)CCc2ccccc2)[C@H](O)C[C@@H]1O		<1.7	0 arbitrary units	<-50.5	-0.5 mmHg	0.3	< -5.7 mm					
